Data taken from ChEMBL document CHEMBL1151198, “A new antimalarial quassinoid from Simaba orinocensis” (J Nat Prod, 2004).
Values after ≈ are worked out from the molar mass of the structure shown. Active and inactive are the calls of the source. The rule behind the calls is not given here.

Columns and labels:
[1] = system: Vero; assay: Cytotoxicity against african green monkey kidney Vero cells; type: cell-based; conditions: Chlorocebus sabaeus
[2] = system: HeLa; assay: Inhibition of protein synthesis in human HeLa cells at 10 uM by [35S]methionine metabolic labeling study; type: functional
[3] = system: HeLa; assay: Inhibition of protein synthesis in human HeLa cells assessed as translation at 10 uM by [35S]methionine metabolic labeling study; type: functional; parameters: scale not given: the % may be the effect or the level left
[4] = Inhibition of protein biosynthesis in mouse Krebs cells assessed as renilla luciferase activity at 10 uM after 1 hr by translation assay relative to control; type: functional
Procedure, shortened: (§1)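 In vitro Krebs cell translation system read by firefly and renilla luciferase. Compounds at 10 or 2 µM; anisomycin 10 µM as reference and 0.5% DMSO as vehicle control. Values are average luciferase activity relative to control.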

[5] = system: HeLa; assay: Inhibition of translation in human HeLa cells at 10 uM by 35S-methionine metabolic labeling study; type: functional, cell-based
[6] = Inhibition of protein biosynthesis in mouse Krebs cells assessed as firefly luciferase activity at 10 uM after 1 hr by translation assay relative to control; type: functional; procedure, shortened: as §1
[7] = system: RAW264.7; assay: Cytotoxicity against mouse RAW264.7 cells after 2 days by MTT assay; type: cell-based; conditions: RAW264.7, 48 h
Procedure, shortened: (§2)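 MTT viability assay, run on CHO-ICAM-1 cells and, separately, on RAW 264.7 cells. IC50 in µg/mL, mean ± SEM of three determinations.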

[8] = system: RAW264.7; assay: Inhibition of iNOS production in LPS-activated mouse RAW264.7 cells after 20 hrs; type: functional, cell-based; conditions: RAW264.7, 20 h
Procedure, shortened: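 iNOS assay in RAW 264.7 cells, with L-NMMA, APDC and dexamethasone as reference inhibitors. IC50 in µg/mL, mean ± SEM of three determinations.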

[9] = Specific index, ratio of IC50 for mouse RAW264.7 to IC50 for iNOS production in mouse RAW264.7
Procedure, shortened: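 Index calculated as the MTT IC50 in RAW 264.7 cells divided by the iNOS IC50 in the same cells.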

[10] = system: Leishmania donovani; assay: Antileishmanial activity against Leishmania donovani promastigotes after 48 hrs by alamar blue assay; type: functional, organism-based
[11] = target: Intercellular adhesion molecule (ICAM-1), Integrin alpha-L/beta-2 (Homo sapiens, UniProt P05107+P05362+P20701); assay: Inhibition of LFA1/ICAM1-mediated adhesion of HL60 cells to CHO-ICAM1 cells; type: cell-based, HL-60
Chain of Intercellular adhesion molecule (ICAM-1), Integrin alpha-L/beta-2 (P20701 whole entry): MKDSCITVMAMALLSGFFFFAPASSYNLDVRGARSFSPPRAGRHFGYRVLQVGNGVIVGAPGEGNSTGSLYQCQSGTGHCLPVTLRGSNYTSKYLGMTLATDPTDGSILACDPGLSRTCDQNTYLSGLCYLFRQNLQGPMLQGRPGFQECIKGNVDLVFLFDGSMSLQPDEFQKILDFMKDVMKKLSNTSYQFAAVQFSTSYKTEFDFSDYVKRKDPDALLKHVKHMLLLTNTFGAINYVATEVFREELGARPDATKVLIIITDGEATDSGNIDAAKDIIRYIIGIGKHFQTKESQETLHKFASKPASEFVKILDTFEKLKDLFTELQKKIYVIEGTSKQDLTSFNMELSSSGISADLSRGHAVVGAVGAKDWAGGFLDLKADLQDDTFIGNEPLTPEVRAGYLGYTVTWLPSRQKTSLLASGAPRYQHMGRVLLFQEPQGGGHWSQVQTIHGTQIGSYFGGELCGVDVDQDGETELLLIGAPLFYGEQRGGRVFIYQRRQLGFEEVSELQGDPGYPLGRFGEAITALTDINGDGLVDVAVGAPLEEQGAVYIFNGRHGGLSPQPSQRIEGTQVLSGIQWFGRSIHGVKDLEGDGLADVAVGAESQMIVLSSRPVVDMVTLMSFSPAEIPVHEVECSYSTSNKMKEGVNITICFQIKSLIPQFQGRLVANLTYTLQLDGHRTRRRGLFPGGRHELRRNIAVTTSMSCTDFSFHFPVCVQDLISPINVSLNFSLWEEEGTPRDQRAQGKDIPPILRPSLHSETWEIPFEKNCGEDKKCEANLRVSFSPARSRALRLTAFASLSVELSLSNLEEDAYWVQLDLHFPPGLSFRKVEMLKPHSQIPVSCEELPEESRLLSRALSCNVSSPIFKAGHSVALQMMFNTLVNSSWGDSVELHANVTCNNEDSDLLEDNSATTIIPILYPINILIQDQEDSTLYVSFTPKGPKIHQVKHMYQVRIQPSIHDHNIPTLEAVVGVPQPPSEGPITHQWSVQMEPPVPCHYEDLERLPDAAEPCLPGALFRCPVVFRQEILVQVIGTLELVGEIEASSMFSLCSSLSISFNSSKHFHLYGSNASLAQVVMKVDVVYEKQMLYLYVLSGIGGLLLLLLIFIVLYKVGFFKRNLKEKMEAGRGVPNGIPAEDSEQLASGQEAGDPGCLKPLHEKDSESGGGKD
Chain of Intercellular adhesion molecule (ICAM-1), Integrin alpha-L/beta-2 (P05362 whole entry): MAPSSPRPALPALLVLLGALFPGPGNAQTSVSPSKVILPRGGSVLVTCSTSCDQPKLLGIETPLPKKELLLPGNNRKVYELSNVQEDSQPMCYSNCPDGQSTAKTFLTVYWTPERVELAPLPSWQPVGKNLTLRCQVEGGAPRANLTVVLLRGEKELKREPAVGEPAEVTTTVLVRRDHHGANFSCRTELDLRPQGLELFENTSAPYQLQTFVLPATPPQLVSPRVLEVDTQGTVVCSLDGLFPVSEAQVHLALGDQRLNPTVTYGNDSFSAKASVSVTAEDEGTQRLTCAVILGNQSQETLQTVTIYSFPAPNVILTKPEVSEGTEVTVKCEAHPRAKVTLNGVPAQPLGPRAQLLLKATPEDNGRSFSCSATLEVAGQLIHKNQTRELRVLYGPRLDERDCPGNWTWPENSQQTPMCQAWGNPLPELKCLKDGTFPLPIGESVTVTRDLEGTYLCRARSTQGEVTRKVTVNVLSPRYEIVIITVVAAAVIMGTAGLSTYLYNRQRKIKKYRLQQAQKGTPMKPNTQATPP
Chain of Intercellular adhesion molecule (ICAM-1), Integrin alpha-L/beta-2 (P05107 whole entry): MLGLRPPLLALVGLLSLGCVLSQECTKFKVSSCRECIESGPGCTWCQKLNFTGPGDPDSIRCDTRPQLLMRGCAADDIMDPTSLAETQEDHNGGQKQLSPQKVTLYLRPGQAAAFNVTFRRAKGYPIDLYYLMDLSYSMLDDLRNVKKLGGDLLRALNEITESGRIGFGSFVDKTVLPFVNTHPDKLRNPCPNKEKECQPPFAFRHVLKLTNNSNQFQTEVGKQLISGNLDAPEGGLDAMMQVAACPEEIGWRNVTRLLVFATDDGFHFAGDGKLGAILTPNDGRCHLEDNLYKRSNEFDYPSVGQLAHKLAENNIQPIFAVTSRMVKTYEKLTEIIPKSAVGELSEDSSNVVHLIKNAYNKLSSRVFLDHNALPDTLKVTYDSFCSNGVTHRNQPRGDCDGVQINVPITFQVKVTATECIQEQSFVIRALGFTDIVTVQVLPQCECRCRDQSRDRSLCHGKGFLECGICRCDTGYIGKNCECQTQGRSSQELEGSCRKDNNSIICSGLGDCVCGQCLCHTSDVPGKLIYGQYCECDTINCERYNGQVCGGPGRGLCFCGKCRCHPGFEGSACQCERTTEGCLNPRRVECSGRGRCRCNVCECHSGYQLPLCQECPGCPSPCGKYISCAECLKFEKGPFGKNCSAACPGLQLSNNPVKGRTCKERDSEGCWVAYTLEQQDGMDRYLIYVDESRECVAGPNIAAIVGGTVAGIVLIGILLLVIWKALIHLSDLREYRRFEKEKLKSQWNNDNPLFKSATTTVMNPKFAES
Procedure, shortened: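 Secondary LFA-1/ICAM-1-mediated adhesion assay using HL-60 cells and CHO-ICAM-1 cells, with cytochalasin B as standard. IC50 in µg/mL, mean ± SEM of three determinations.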

[12] = target: Intercellular adhesion molecule (ICAM-1), Integrin alpha-L/beta-2 (Homo sapiens) (UniProt P20701+P05362+P05107); assay: Inhibition of LFA1/ICAM1-mediated HL60 cell aggregation; type: cell-based; conditions: HL-60
Procedure, shortened: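 Primary screen for LFA-1/ICAM-1-mediated cell aggregation run together with an XTT cell-proliferation read-out. Aggregation potency is reported as a minimum inhibitory concentration in µg/mL.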

[13] = Specific index, ratio of IC50 for human HL60 cells to MIC for LFA1/ICAM1; type: functional, HL-60
Procedure, shortened: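 Index calculated as XTT-assay IC50 (µg/mL) divided by the MIC from the LFA-1/ICAM-1-mediated aggregation primary screen (µg/mL). XTT IC50 values are given as mean ± SEM of three determinations.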

[14] = system: CHO; assay: Cytotoxicity against CHO cells transfected with ICAM1 by MTT assay; type: cell-based; conditions: Cricetulus griseus; procedure, shortened: as §2
[15] = system: HL-60; assay: Cytotoxicity against human HL60 cells by XTT assay; type: cell-based
Procedure, shortened: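 XTT proliferation read-out combined with the primary assay for inhibitors of LFA-1/ICAM-1-mediated cell aggregation. IC50 in µg/mL, mean ± SEM of three determinations.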

[16] = Specific index, ratio of IC50 for CHO cells to IC50 for LFA1/ICAM1
Procedure, shortened: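 Ratio of the MTT IC50 against CHO-ICAM-1 cells to the IC50 from the secondary LFA-1/ICAM-1-mediated adhesion assay, in which HL-60 cells adhere to CHO-ICAM-1 cells. IC50 values are in µg/mL, as mean ± SEM of three determinations.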

[17] = Inhibition of protein biosynthesis in mouse Krebs cells assessed as renilla luciferase activity at 2 uM after 1 hr by translation assay relative to control; type: functional; procedure, shortened: as §1
[18] = Inhibition of protein biosynthesis in mouse Krebs cells assessed as firefly luciferase activity at 2 uM after 1 hr by translation assay relative to control; type: functional; procedure, shortened: as §1
[19] = system: HeLa; assay: Inhibition of translation in human HeLa cells at 2 uM by 35S-methionine metabolic labeling study; type: functional, cell-based
[20] = system: HeLa; assay: Inhibition of protein synthesis in human HeLa cells at 2 uM by [35S]methionine metabolic labeling study; type: functional
[21] = system: Plasmodium falciparum; assay: Antimalarial activity against chloroquine-sensitive Plasmodium falciparum D6 by LDH assay; type: functional, organism-based
[22] = system: Plasmodium falciparum; assay: Antimalarial activity against chloroquine-resistant Plasmodium falciparum W2 by LDH assay; type: functional, organism-based
[23] = system: HeLa; assay: Inhibition of protein synthesis in human HeLa cells assessed as translation at 2 uM by [35S]methionine metabolic labeling study; type: functional; parameters: scale not given: the % may be the effect or the level left

CCN(CC)CCCC(C)Nc1ccnc2cc(Cl)ccc12 (stereo not drawn) [CHLOROQUINE]
IC50 [1]: > 10 µg/mL

COc1ccc(C[C@H]2NC[C@H](O)[C@H]2OC(C)=O)cc1 [ANISOMYCIN]
inhibition at 10 µM [2]: 98.5% | Activity [3]: 0% | Activity [4]: <0.01 | Activity [5]: Active | Activity [6]: <0.01

C[C@@H]1C[C@H]2[C@@H]3CCC4=CC(=O)C=C[C@]4(C)[C@@]3(F)[C@@H](O)C[C@]2(C)[C@@]1(O)C(=O)CO [DEXAMETHASONE]
IC50 [7]: > 25 µg/mL | IC50 [8]: 36 µg/mL (≈ 91.7 µM) | Ratio [9]: 0.69

C[C@@H]1[C@H](O)[C@@H](C)/C=C/C=C/C=C/C=C/C=C/C=C/C=C/[C@H](O[C@@H]2O[C@H](C)[C@@H](O)[C@H](N)[C@@H]2O)C[C@@H]2O[C@](O)(C[C@@H](O)C[C@@H](O)[C@H](O)CC[C@@H](O)C[C@@H](O)CC(=O)O[C@H]1C)C[C@H](O)[C@H]2C(=O)O [AMPHOTERICIN B]
IC50 [10]: 1.1 µg/mL (≈ 1.19 µM) | IC90 [10]: 2.1 µg/mL (≈ 2.27 µM)

C=C1[C@@H](C)[C@H]2[C@H](Cc3ccccc3)NC(=O)[C@]23OC(=O)/C=C/[C@H](O)CCC[C@@H](C)C/C=C/[C@H]3[C@@H]1O [CYTOCHALASIN B]
IC50 [11]: 14.8 µM | MIC [12]: 2.3 µg/mL (≈ 4.8 µM) | IC50 [7]: 6.5 µg/mL (≈ 13.6 µM) | IC50 [8]: 5.6 µg/mL (≈ 11.7 µM) | Ratio [13]: 17.2 | IC50 [14]: 0.26 µg/mL (≈ 0.542 µM) | Ratio [9]: 1.1 | IC50 [15]: 40 µg/mL (≈ 83.4 µM) | Ratio [16]: 0.04

CC[C@@H](C)C(=O)O[C@H]1C(=O)O[C@@H]2C[C@H]3C(C)=C[C@H](OC(C)=O)[C@@H](OC(C)=O)[C@]3(C)[C@H]3[C@@H](O)[C@@H](OC(C)=O)[C@]4(C)OC[C@]32[C@@H]14
Activity [17]: 1.14 | Activity [18]: 0.87 | Activity [19]: inactive | Activity [4]: 1.03 | IC50 [10]: > 50 µg/mL | IC90 [10]: > 50 µg/mL | inhibition at 2 µM [20]: 0% | Activity [5]: inactive | IC50 [1]: 10 µg/mL (≈ 16.5 µM) | IC50 [21]: > 4.76 µg/mL | Activity [6]: 1.02 | IC50 [22]: > 4.76 µg/mL | Activity [23]: 100%
